We go through 18 compounds from ChEMBL document CHEMBL1139690, “Comparison between two classes of selective EP(3) antagonists and their biological activities” (Bioorg Med Chem Lett, 2006).

Data set [1] concerns the target T1, Prostaglandin E2 receptor EP3 subtype (Homo sapiens) (UniProt P43115).
T1 sequence (whole entry): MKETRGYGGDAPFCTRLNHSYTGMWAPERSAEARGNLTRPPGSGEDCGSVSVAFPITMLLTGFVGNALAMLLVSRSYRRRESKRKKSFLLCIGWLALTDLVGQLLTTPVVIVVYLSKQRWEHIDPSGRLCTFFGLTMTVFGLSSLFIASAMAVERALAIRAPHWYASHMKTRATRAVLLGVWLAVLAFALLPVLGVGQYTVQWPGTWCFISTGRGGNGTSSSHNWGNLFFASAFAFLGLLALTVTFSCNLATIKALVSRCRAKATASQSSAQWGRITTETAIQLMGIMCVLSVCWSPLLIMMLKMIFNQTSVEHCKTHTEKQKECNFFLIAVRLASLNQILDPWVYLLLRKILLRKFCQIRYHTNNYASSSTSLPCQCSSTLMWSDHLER
In words: Antagonistic activity at EP3 receptor assessed as inhibition of cAMP production in HEK EBNA cells. As to conditions: HEK293-EBNA, filed as antagonist. The format is functional, cell-based.

The nature of data set [2]: Cmax in Sprague-Dawley rat at 10 mg/kg, po and 5 mg/kg, iv after 30 mins. It counts as ADME, organism-based. Conditions: in vivo.
The target in data set [3] is T2, Prostaglandin E2 receptor EP1 subtype (Homo sapiens, UniProt P34995).
T2 sequence (P34995 whole entry): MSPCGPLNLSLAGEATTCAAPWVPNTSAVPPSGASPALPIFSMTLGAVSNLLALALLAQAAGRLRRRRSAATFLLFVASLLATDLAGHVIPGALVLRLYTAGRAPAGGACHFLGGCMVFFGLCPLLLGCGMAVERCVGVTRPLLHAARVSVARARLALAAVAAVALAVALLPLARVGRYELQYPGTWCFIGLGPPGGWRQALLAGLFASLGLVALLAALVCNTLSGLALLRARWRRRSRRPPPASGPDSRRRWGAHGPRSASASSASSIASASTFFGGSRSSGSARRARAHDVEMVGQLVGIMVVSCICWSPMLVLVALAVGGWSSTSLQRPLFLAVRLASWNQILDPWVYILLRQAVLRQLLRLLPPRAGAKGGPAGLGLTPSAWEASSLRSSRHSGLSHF
The data set is described as follows: Binding affinity to EP1 receptor.

In data set [4] the test system is Rattus norvegicus. In words: Effect on carrageenan-induced paw hyperalgesia in po dosed rat. The format is functional.
Data set [5] has as its target Prostaglandin E2 receptor EP2 subtype (Homo sapiens, UniProt P43116). The data set is described as follows: Binding affinity to EP2 receptor.
Data set [6] has as its target T3, Prostaglandin E2 receptor EP3 subtype (Homo sapiens, UniProt P43115).
T3 sequence (P43115 whole entry): T1 sequence (whole entry)
The data set is described as follows: Binding affinity to EP3 receptor.

Data set [7] has as its system Rattus norvegicus. The data set is described as follows: Concentration in carrageenan-induced hyperalgesic rat at 10 mg/kg, po, 1 hr postdose. The format is functional. In a few lines: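 Young 100 g rats from the hyperalgesia model given 10 mg/kg po in 0.5% methocel as sodium salts; plasma concentration measured 1 h post-dosing, at the time hyperalgesia was assessed.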

Data set [8] relates to Rattus norvegicus. The data set is described as follows: Antiinflammatory activity against carrageenan-induced paw edema in po dosed rat. It counts as functional.
Data set [9] can be described thus: Half life in Sprague-Dawley rat at 10 mg/kg, po and 5 mg/kg, iv. It counts as ADME, organism-based. Conditions: in vivo.
Data set [10] has as its target T4, Prostaglandin D2 receptor (Homo sapiens, UniProt Q13258).
T4 sequence (Q13258 whole entry): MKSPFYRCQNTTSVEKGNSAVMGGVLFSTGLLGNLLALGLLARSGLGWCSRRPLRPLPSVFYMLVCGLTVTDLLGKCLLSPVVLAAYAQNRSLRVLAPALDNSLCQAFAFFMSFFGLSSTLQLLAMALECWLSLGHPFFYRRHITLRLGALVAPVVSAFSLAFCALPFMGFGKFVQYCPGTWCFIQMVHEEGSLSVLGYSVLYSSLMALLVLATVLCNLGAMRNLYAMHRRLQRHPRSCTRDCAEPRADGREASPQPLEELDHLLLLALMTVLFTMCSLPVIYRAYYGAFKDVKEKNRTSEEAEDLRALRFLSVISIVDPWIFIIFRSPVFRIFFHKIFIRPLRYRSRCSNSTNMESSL
In words: Binding affinity to DP receptor.

A short description of data set [11]: Bioavailability in Sprague-Dawley rat at 10 mg/kg, po and 5 mg/kg, iv. Conditions: in vivo. The format is ADME, organism-based.
Data set [12] deals with Prostaglandin F2-alpha receptor (Homo sapiens, UniProt P43088). In words: Binding affinity to FP receptor.
Sequence of Prostaglandin F2-alpha receptor (P43088 whole entry): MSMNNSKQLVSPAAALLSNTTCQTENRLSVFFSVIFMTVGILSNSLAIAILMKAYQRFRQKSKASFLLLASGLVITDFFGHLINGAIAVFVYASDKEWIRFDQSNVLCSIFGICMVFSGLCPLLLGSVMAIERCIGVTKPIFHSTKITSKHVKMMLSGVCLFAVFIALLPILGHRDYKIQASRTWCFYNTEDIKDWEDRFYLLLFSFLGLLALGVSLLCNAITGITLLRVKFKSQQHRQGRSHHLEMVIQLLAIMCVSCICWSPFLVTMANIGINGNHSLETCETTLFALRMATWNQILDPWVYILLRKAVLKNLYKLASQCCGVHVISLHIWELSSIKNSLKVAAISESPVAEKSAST
The target of data set [13] is Prostaglandin E2 receptor EP4 subtype (Homo sapiens, UniProt P35408). In words: Binding affinity to EP4 receptor.
Sequence of Prostaglandin E2 receptor EP4 subtype (P35408 whole entry): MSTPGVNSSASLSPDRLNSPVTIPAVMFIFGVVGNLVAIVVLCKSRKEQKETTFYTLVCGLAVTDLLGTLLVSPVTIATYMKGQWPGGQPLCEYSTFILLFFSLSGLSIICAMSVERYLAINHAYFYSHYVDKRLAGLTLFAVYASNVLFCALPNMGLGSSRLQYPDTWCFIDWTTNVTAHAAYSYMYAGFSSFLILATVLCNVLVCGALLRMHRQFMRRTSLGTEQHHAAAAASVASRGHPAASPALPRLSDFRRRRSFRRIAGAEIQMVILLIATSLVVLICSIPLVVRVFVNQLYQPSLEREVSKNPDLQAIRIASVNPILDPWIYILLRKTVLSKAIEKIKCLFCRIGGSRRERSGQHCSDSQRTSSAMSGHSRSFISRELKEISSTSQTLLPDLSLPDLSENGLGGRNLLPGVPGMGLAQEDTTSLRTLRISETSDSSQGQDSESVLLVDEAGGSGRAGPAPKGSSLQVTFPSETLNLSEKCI
The next data set concerns the target Prostacyclin receptor (Homo sapiens, UniProt P43119). In words: Binding affinity to IP receptor.
The nature of data set [14]: Clearance in Sprague-Dawley rat at 10 mg/kg, po and 5 mg/kg, iv. It counts as ADME, organism-based. Conditions: in vivo.
The target in another data set is T5, Thromboxane A2 receptor (Homo sapiens, UniProt P21731).
T5 sequence (P21731 whole entry): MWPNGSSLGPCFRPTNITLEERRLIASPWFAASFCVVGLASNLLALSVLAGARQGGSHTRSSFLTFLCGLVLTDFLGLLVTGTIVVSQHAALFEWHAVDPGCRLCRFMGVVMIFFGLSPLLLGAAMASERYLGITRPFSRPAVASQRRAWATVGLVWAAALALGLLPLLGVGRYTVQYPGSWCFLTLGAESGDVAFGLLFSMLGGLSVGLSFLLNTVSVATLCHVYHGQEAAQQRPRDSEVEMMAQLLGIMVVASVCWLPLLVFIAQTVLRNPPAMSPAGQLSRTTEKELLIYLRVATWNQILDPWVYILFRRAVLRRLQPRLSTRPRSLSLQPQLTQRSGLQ
The data set is described as follows: Binding affinity to TP receptor.

The target of data set [15] is T3, Prostaglandin E2 receptor EP3 subtype. In words: Binding affinity to EP3 receptor in presence of HSA.
A short description of data set [16]: Stability in rat hepatocytes after 3 hrs. The format is ADME, cell-based, Hepatocyte. Conditions: read-out: Stability. In outline: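 Incubation with rat hepatocytes for 3 h; percentage of parent compound recovered intact.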

Molecules are shown by their SMILES. Where only a bound is given, the exact number is not on record here.

Sequence of Prostaglandin E2 receptor EP2 subtype (P43116 whole entry): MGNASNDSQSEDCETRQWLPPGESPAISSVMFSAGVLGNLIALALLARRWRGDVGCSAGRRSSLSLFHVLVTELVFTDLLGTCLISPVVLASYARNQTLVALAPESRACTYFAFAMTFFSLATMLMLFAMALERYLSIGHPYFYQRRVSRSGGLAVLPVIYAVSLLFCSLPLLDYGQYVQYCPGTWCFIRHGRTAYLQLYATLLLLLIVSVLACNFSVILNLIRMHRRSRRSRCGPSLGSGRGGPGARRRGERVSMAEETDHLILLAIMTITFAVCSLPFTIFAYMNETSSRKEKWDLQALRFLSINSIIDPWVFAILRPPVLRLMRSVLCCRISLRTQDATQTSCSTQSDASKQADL
Sequence of Prostacyclin receptor (P43119 whole entry): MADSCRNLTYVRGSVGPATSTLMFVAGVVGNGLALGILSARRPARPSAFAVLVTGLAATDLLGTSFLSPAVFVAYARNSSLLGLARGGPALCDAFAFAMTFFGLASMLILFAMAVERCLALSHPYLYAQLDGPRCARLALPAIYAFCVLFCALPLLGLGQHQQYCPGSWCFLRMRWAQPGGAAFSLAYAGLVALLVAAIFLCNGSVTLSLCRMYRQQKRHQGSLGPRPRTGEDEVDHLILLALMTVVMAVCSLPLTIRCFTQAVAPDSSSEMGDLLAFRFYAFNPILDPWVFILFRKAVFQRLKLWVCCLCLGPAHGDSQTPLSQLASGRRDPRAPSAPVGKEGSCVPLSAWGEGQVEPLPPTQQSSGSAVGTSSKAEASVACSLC

As to `Cc1ccc(OCc2c(Cl)cccc2Cl)c(/C=C/Cc2ccccc2/C=C/C(=O)O)c1`, the Kb in data set [1] was 5.8 nM. This compound gave a peak concentration (Cmax) in data set [2] of 25 µM. In addition, the Ki was 6700 nM (antagonist) in data set [3]; 5400 nM (antagonist) in data set [5]; 3 nM (antagonist) in data set [6]; greater than 500 nM in data set [10]; greater than 500 nM in [12]; 620 nM (antagonist) in data set [13]. In addition, the Ki on Prostacyclin receptor and at Thromboxane A2 receptor was greater than 500 nM in each case. Moreover, the median effective dose (ED50) with Rattus norvegicus [4] is 5.8 mg/kg; in the data set on Rattus norvegicus [8], 5.1 mg/kg. Moreover, the Activity with Rattus norvegicus [7] was determined as 2.5 µM. This compound showed a half-life in [9] of 2 h. In data set [11], this compound registered a bioavailability of 74%. Further, the clearance in data set [14] was determined as 16 mL/min.
With `COc1ccc(/C=C/Cc2ccccc2/C=C/C(=O)O)cc1`, the inhibition constant (Ki) in data set [3] is greater than 100000 nM; in data set [5], 2500 nM (antagonist); in data set [6] it was 68 nM (antagonist); in [13], 6200 nM (antagonist).
Consider `O=C(O)/C=C/c1ccccc1Cc1ccc2ccccc2c1`, for which the inhibition constant (Ki) in data set [3] was greater than 100000 nM; in [6], 47 nM (antagonist); in data set [15] it was 400 nM (antagonist); in [10], greater than 500 nM; in data set [12], greater than 500 nM; in data set [13], 13000 nM. In addition, the inhibition constant Ki on Prostacyclin receptor and on Thromboxane A2 receptor was greater than 500 nM each time. Besides, the ED50 with Rattus norvegicus [4] was found to be 30 mg/kg. This compound also registered an Activity in the data set with Rattus norvegicus [7] of 5.4 µM.
For the compound `Cc1ccc(OCc2ccccc2)c(/C=C/Cc2ccccc2/C=C/C(=O)O)c1`, in [1], the Kb was 32 nM. The peak concentration (Cmax) in data set [2] stood at 22 µM. Further, the Ki in [3] was 19000 nM; in data set [5], 860 nM (antagonist); in [6] it was 9 nM (antagonist); in data set [10], greater than 500 nM; in data set [12] it was greater than 500 nM; in data set [13] it was 2000 nM (antagonist). The Ki on Prostacyclin receptor and on Thromboxane A2 receptor was greater than 500 nM throughout. The 50% effective dose (ED50) worked out at 20 mg/kg in the data set with Rattus norvegicus [4] and 0.9 mg/kg with Rattus norvegicus [8]. Further, the Activity with Rattus norvegicus [7] came to 1.2 µM. In data set [9], the half-life was 2 h. The bioavailability in data set [11] is 97%. The clearance in data set [14] was determined as 10 mL/min. In addition, the remaining at 3 h in data set [16] stood at 8%.
In the case of `O=C(O)/C=C/c1ccccc1C/C=C/c1ccccc1`, the inhibition constant Ki was greater than 100000 nM in data set [3], 1400 nM (antagonist) in data set [5], 100 nM (antagonist) in data set [6] and 4400 nM (antagonist) in data set [13].
In the same order, the values of `COc1cc(C/C=C/c2ccccc2/C=C/C(=O)NS(=O)(=O)c2cccs2)ccc1OCc1ccccc1` are 1500 nM (antagonist), 8700 nM (antagonist), 1.6 nM (antagonist) and 840 nM (antagonist).
In the case of `O=C(/C=C/c1ccccc1/C=C/Cc1ccccc1)NS(=O)(=O)c1cccs1`, the inhibitory constant (Ki) in data set [3] was 8500 nM (antagonist); in data set [5] it was 8000 nM (antagonist); in [6], 5 nM (antagonist); in [13], 1500 nM (antagonist).
Consider `COc1ccc(Br)cc1S(=O)(=O)NC(=O)/C=C/c1ccccc1Cc1ccc2cc(OCc3ccccc3)ccc2c1`, for which the antagonist equilibrium constant (Kb) in data set [1] was 0.7 nM. Besides, the inhibition constant Ki in data set [3] was greater than 100000 nM; in [5], greater than 100000 nM; in [6], 0.9 nM (antagonist); in data set [15], 0.7 nM (antagonist); in [10], greater than 500 nM; in [12], greater than 500 nM. The figures for the inhibition constant Ki (in data set [13]; on Prostacyclin receptor; at Thromboxane A2 receptor) were 8000 nM (antagonist), greater than 500 nM and greater than 500 nM, respectively. Besides, the ED50 in the data set on Rattus norvegicus [4] was greater than 30 mg/kg. Besides, the Activity in the data set on Rattus norvegicus [7] came to 8 µM.
As to `Cc1ccc(OCc2ccccc2)c(CCCc2ccccc2CCC(=O)NS(=O)(=O)c2cccs2)c1`, the inhibitory constant (Ki) was 6700 nM (antagonist) in data set [3], 1600 nM (antagonist) in [5], 56 nM (antagonist) in data set [6] and 1000 nM (antagonist) in [13].
Taken in the same sequence, the figures for `Cc1ccc(OCc2ccccc2)c(/C=C/Cc2ccccc2/C=C/C(=O)NS(=O)(=O)c2cccs2)c1` were 2300 nM (antagonist), 2100 nM (antagonist), 10 nM (antagonist) and 960 nM (antagonist).
In the same order, the values of `Cc1ccc(OCc2ccccc2)c(CCCc2ccccc2CCC(=O)O)c1` are 23000 nM, 940 nM (antagonist), 65 nM (antagonist) and 440 nM (antagonist).
With `O=C(/C=C/c1ccccc1Cc1ccc2cc(OCc3ccccc3)ccc2c1)NS(=O)(=O)c1cccs1`, the Ki in [3] is 3200 nM (antagonist); in data set [5] it was 8000 nM (antagonist); in data set [6], 0.6 nM (antagonist); in [15], 2.4 nM (antagonist); in data set [13], 1100 nM (antagonist).
In the case of `COc1cc(/C=C/Cc2ccccc2/C=C/C(=O)O)ccc1OCc1ccccc1`, the inhibition constant (Ki) is greater than 20000 nM in [3], 750 nM (antagonist) in [5], 8 nM (antagonist) in data set [6] and 610 nM (antagonist) in [13].
In the same order, the values of `O=C(/C=C/c1ccccc1C/C=C/c1ccccc1)NS(=O)(=O)c1cccs1` are 8500 nM (antagonist), 8000 nM (antagonist), 5 nM (antagonist) and 1500 nM (antagonist).
In the same order, the values of `COc1ccc(/C=C/Cc2ccccc2/C=C/C(=O)NS(=O)(=O)c2cccs2)cc1` are 2600 nM (antagonist), 6500 nM (antagonist), 2.4 nM (antagonist) and 1000 nM (antagonist).
Taken in the same sequence, the figures for `COc1ccc(C/C=C/c2ccccc2/C=C/C(=O)NS(=O)(=O)c2cccs2)cc1` were 2600 nM (antagonist), 6500 nM (antagonist), 2.4 nM (antagonist) and 1000 nM (antagonist).
Regarding `Cc1ccc(OCc2ccccc2)c(C/C=C/c2ccccc2/C=C/C(=O)NS(=O)(=O)c2cccs2)c1`, the inhibition constant (Ki) in data set [3] is 2300 nM (antagonist); in [5], 2100 nM (antagonist); in [6], 10 nM (antagonist); in data set [13], 960 nM (antagonist).
In the same order, the values of `COc1cc(/C=C/Cc2ccccc2/C=C/C(=O)NS(=O)(=O)c2cccs2)ccc1OCc1ccccc1` are 1500 nM (antagonist), 8700 nM (antagonist), 1.6 nM (antagonist) and 840 nM (antagonist).
